Species on record: Bos taurus
Experiment: Displacement of 3[H]Flunitrazepam from GABA-A central benzodiazepine receptor of bovine brain membranes at 3.4 uM
Format: cell membranes
Method in brief: (§1)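 A single-concentration screen against specific [3H]flunitrazepam (0.6 nM) binding to bovine brain membranes (0.4–0.5 mg protein). Incubation was in 50 mM Tris-HCl at 0 °C for 90 min, with compounds added in ethanol. Diazepam at 10 μM defined nonspecific binding. Bound ligand was collected by rapid glass-fibre filtration and counted by scintillation. Percent inhibition is given as means ± SEM of five determinations.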

| Compound | inhibition [%] |
| --- | --- |
| Cn1c(=O)c2c(c(-c3ccccc3)nn2-c2ccccc2)c2ccccc21 | 21 |

Molecular target: not listed separately
Experiment: Displacement of 3[H]Flunitrazepam from GABA-A central benzodiazepine receptor of bovine brain membranes
Format: cell membranes, Bos taurus
Method in brief: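 Bovine brain membranes (0.4–0.5 mg protein) were incubated in triplicate with 0.6 nM [3H]flunitrazepam in 50 mM Tris-HCl at 0 °C for 90 min. Displacers were added in ethanol, at seven concentrations each. Nonspecific binding was defined with 10 μM diazepam. Samples were diluted with cold buffer, filtered on glass fibre and counted by scintillation. IC50 was taken from log-probit analysis; values are means ± SEM of seven determinations.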

| Compound | IC50 [nM] |
| --- | --- |
| Cc1ccc(-n2nc(-c3ccccc3)c3c(O)nc4ccccc4c32)cc1 | 39000 |
| Cn1c(=O)c2c(-c3ccccc3)nn(-c3cccc(Cl)c3)c2c2ccccc21 | 70 |
| Cc1cccc(-n2nc(-c3ccccc3)c3c(O)nc4ccccc4c32)c1 | 3000 |
| Cc1cccc(-n2nc(-c3ccccc3)c3c(=O)n(C)c4ccccc4c32)c1 | 90 |
| O=C1C2C=Nc3ccccc3C2=NN1c1ccccc1 (stereo not given) [CGS-8216] | 0.4 |
| Cn1c(=O)c2c(-c3ccccc3)nn(-c3ccc(Cl)cc3)c2c2ccccc21 | 1160 |
| O=C1C2C=Nc3ccccc3C2=NN1c1ccc(Cl)cc1 (stereo not given) [CGS-9896] | 0.6 |
| CNC1=Nc2ccc(Cl)cc2C(c2ccccc2)=[N+]([O-])C1 [CHLORDIAZEPOXIDE] | 0.79 |
| Cn1c(=O)c2c(-c3ccccc3)nn(-c3ccccc3)c2c2ccccc21 | 3100 |
| COc1ccc(-n2nc3c4ccccc4[nH]cc-3c2=O)cc1 | 0.1 |
| Cc1ccc(-n2nc(-c3ccccc3)c3c(=O)n(C)c4ccccc4c32)cc1 | 1100 |
| Oc1nc2ccccc2c2c1c(-c1ccccc1)nn2-c1cccc(Br)c1 | 1500 |
| Cn1c(=O)c2c(-c3ccccc3)nn(-c3cccc(Br)c3)c2c2ccccc21 | 100 |
| Oc1nc2ccccc2c2c1c(-c1ccccc1)nn2-c1cccc(Cl)c1 | 3000 |
| Oc1nc2ccccc2c2c1c(-c1ccccc1)nn2-c1ccccc1 | 21000 |
| CN1C(=O)CN=C(c2ccccc2)c2cc(Cl)ccc21 [DIAZEPAM] | 0.025 |
| Oc1nc2ccccc2c2c1c(-c1ccccc1)nn2-c1ccc(Cl)cc1 | 30000 |

Species on record: Bos taurus
Experiment: Displacement of 3[H]Flunitrazepam from GABA-A central benzodiazepine receptor of bovine brain membranes at 34 uM
Format: cell membranes
Method in brief: as §1

| Compound | inhibition [%] |
| --- | --- |
| Oc1nc2ccccc2c2c(-c3ccccc3)nn(-c3ccccc3)c12 | 10 |
| Oc1nc2ccccc2c2c(-c3ccccc3)nn(-c3cccc(Cl)c3)c12 | 8 |

From ChEMBL document CHEMBL1123606, “1,3-Diarylpyrazolo[4,5-c]- and -[5,4-c]quinolin-4-ones. 4. Synthesis and specific inhibition of benzodiazepine receptor binding” (J Med Chem, 1987)
